Reference: ChEMBL document CHEMBL1138715, “Isoxazole-3-hydroxamic acid derivatives as peptide deformylase inhibitors and potential antibacterial agents” (Bioorg Med Chem Lett, 2004)
≈ marks a conversion by molar mass, not a printed value.

Tests used:
Type in all cases: functional
Staphylococcus aureus [1] = experiment: In vitro inhibitory activity against Staphylococcus aureus
How it was run: (§1)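 Enzyme inhibition of peptide deformylase (PDF) from E. coli or S. aureus, in vitro. IC50 reported in µM as the mean of three experiments.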

Escherichia coli [2] = experiment: In vitro antibacterial activity against Escherichia coli mutant strain EC-AH547
How it was run: (§2)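 MICs in µg/mL, determined by dilution susceptibility testing in liquid culture under NCCLS standard conditions for aerobically growing bacteria. Strains: EC-AH547, a tolC E. coli mutant with reduced efflux-pump activity; SA-101, a multiresistant S. aureus; SA-ATCC-25923, wild-type S. aureus.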

Escherichia coli [3] = experiment: In vitro antibacterial activity against Escherichia coli wild type EC-ATCC-25922
How it was run: (§3)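 MIC, the lowest inhibiting concentration in µg/mL, determined in liquid culture by NCCLS standard dilution susceptibility conditions for aerobically growing bacteria. EC-ATCC-25922 is wild-type E. coli; EC-DC2 is a hyperpermeable E. coli strain.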

Escherichia coli [4] = experiment: In vitro antibacterial activity against Escherichia coli hyperpermeable strain EC-DC2; how it was run: as §3
Staphylococcus aureus [5] = experiment: In vitro antibacterial activity against Staphylococcus aureus wild type SA-ATCC-25923; how it was run: as §2
Staphylococcus aureus [6] = experiment: In vitro antibacterial activity against Staphylococcus aureus multi-resistant strain SA-101; how it was run: as §2
Escherichia coli [7] = experiment: In vitro inhibitory activity against Escherichia coli; how it was run: as §1

| IC50 (Staphylococcus aureus [1]) | Compound | also measured |
| --- | --- | --- |
| 3.4 µM | CC(C)c1ccccc1S(=O)(=O)Cc1cc(C(=O)NO)no1 |  |
| 42 µM | CC(=O)Nc1ccc(SCc2cc(C(=O)NO)no2)cc1 |  |
| 4.9 µM | O=C(NO)c1cc(CSc2ccccc2Br)on1 |  |
| 24 µM | COc1ccc(SCc2cc(C(=O)NO)no2)cc1 |  |
| 1.7 µM | O=C(NO)c1cc(CS(=O)(=O)c2cccc(Cl)c2)on1 |  |
| 2 µM | O=C(NO)c1cc(CSc2cccc(Br)c2)on1 |  |
| 2.2 µM | O=C(NO)c1cc(CSCc2cccc(C(F)(F)F)c2)on1 |  |
| 8.7 µM | O=C(NO)c1cc(CSc2ccc(C(F)(F)F)cc2)on1 |  |
| 37.7 µM | Cc1cc(C)c(SCc2cc(C(=O)NO)no2)c(C)c1 |  |
| 0.9 µM | Cc1ccc([S+]([O-])Cc2cc(C(=O)NO)no2)cc1 (stereo not given) |  |
| 3.8 µM | O=C(NO)c1cc(CSc2ccccc2Cl)on1 |  |
| 1.5 µM | O=C(NO)c1cc(CSc2ccc(F)cc2)on1 |  |
| 4 µM | Cc1ccc(SCc2cc(C(=O)NO)no2)cc1 |  |
| 0.8 µM | O=C(NO)c1cc(CS(=O)(=O)c2ccc(Cl)cc2)on1 |  |
| 6.5 µM | COc1cccc(S(=O)(=O)Cc2cc(C(=O)NO)no2)c1 |  |
| 7.6 µM | CC(C)c1ccccc1SCc1cc(C(=O)NO)no1 |  |
| 9.3 µM | O=C(NO)c1cc(CSc2ccccc2C(F)(F)F)on1 |  |

| Compound | IC50 (Staphylococcus aureus [1]) | also measured |
| --- | --- | --- |
| COc1cccc(SCc2cc(C(=O)NO)no2)c1 | 2.2 µM | MIC (Escherichia coli [2]): 128 µg/mL (≈ 457 µM); MIC (Escherichia coli [3]): > 128 µg/mL; MIC (Escherichia coli [4]): 128 µg/mL (≈ 457 µM); MIC (Staphylococcus aureus [5]): > 128 µg/mL |
| O=C(NO)c1cc(CSc2ccc(Cl)c(Cl)c2)on1 | 2 µM | MIC (Escherichia coli [2]): 16 µg/mL (≈ 50.1 µM); MIC (Escherichia coli [3]): > 128 µg/mL; MIC (Escherichia coli [4]): 32 µg/mL (≈ 100 µM); MIC (Staphylococcus aureus [5]): 128 µg/mL (≈ 401 µM); MIC (Staphylococcus aureus [6]): 128 µg/mL (≈ 401 µM) |
| O=C(NO)c1cc(CSc2ccc(Cl)cc2)on1 | 1.3 µM | MIC (Escherichia coli [2]): 64 µg/mL (≈ 225 µM); MIC (Escherichia coli [3]): 128 µg/mL (≈ 450 µM); MIC (Escherichia coli [4]): 32 µg/mL (≈ 112 µM); MIC (Staphylococcus aureus [5]): > 128 µg/mL |
| Cc1ccc(S(=O)(=O)Cc2cc(C(=O)NO)no2)cc1 | 1.4 µM | IC50 (Escherichia coli [7]): 11.5 µM |
| O=C(NO)c1cc(CSc2cccc(Cl)c2)on1 | 2.3 µM | MIC (Escherichia coli [2]): 64 µg/mL (≈ 225 µM); MIC (Escherichia coli [3]): > 128 µg/mL; MIC (Escherichia coli [4]): 32 µg/mL (≈ 112 µM); MIC (Staphylococcus aureus [5]): > 128 µg/mL |
